Vif inh = HIV Vif inhibition | HEK293T cells, Vif self-association by quenched fluorescence, imaging, 24 h | 340,000 tested, 0.35% active | inhibition, % at 7.49 µM; in the data active means inhibition above about 50%, passing the limit was not always enough; inconclusive means no clear call, values can overlap the other calls; inactive means below about 31%
Rce1 inh = blocks yeast Ras-converting enzyme; Q03530; calls only; yeast membranes, quenched prenylated peptide cleavage fluorescence; 290,000 tested, 0.27% active;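 active means fall in fluorescence gain of 50% or more versus controls, with final raw signal at or below 3038400; inconclusive means same 50% fall but final raw signal above 3038400; inactive means fall in fluorescence gain under 50%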
RanGTP-Imp inh = disruptors of Ran-importin-beta complex formation – biochemical, FRET, CFP-Ran, YFP-importin-beta, homogeneous, primary screen | cell-free CFP-Ran/YFP-importin-beta FRET ratio | inhibition, % (concentration not given with the values) | 300,000 tested, 1.1% active;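 active means more than half of the replicate wells show a fall in the fluorescence ratio signal beyond about 16%, limit read from the data, passing the limit was not always enough; inconclusive means exactly half of the replicate wells pass the set limit; inactive means fewer than half of replicates pass the limit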
Runt-SMMHC FRET = Runt domain-CBFb-SMMHC interaction inhibition; Q01196+Q13951; Cerulean-Runt/Venus-CBFb-SMMHC FRET ratio 530/480, 1 h; inhibition, % at 20 µM; 220,000 tested, 0.74% active;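 active means mean inhibition across duplicate retests at 20 µM reaching about 50%, limit read from the data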;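 further: inhibitors lower the FRET ratio by blocking Runt binding to CBFb-SMMHC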
Target sequence (Q01196 whole entry, looked up, the tested form may be a part): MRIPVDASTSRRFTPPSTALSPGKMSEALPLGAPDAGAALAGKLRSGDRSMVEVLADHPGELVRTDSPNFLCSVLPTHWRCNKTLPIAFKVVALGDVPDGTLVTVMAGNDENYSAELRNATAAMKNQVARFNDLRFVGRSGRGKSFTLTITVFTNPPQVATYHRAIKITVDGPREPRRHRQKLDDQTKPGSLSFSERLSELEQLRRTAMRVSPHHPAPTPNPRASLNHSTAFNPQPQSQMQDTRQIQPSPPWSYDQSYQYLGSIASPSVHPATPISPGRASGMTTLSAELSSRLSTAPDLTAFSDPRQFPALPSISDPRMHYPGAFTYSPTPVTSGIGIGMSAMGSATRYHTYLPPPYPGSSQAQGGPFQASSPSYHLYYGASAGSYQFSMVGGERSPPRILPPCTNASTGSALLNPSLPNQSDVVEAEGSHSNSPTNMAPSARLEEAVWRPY
Target sequence (Q13951 whole entry, looked up, the tested form may be a part): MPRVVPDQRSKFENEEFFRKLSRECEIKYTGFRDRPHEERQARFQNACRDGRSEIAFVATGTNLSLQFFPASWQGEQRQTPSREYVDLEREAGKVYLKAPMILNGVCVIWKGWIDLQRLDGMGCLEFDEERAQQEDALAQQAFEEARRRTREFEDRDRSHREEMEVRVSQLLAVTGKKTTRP
Runt-CBFb FRET = inhibitors of human RUNX1 Runt domain binding to CBFb. Q01196+Q13951. Cerulean-Runt/Venus-CBFb FRET ratio 530/480, 1 h. inhibition, % at 20 µM. 220,000 tested, 0.46% active;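 active means inhibition over about 50% at 20 µM in the single-dose screen, limit read from the data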
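Schedule: protein complex preformed 1 h, compound exposure 1 h, room temperature, dark; test system: Cerulean-labeled Runt domain protein; amount: 100 nM per protein; buffer or medium: Tris 50 mM pH 7.5, KCl, K2SO4, 0.01% BSA; read-out: loss of energy transfer signal; detection: FRET fluorescence; controls: 5 µM unlabeled CBFb as full-inhibition high control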
Hits are given with their value; i = inactive; ? = inconclusive; nt = not tested or not shown; + = active, no number. An excerpt weighted towards active compounds, which were near 1.7% of everything screened.

SMILES | Vif inh | Rce1 inh | RanGTP-Imp inh | Runt-SMMHC FRET | Runt-CBFb FRET
CCOC(=O)C1(Cc2cccc(F)c2)CCN(C(=O)C2CCCO2)CC1 (stereo unspecified) | 51 | nt | i | i | i
O=C(Nc1cc2c3c(c1)CC(=O)N3CCC2)c1ccco1 | i | i | i | nt | nt
CCOC(=O)Nc1ccc(NCc2ccc(F)cc2)nc1N | + | nt | nt | nt | nt
O=[N+]([O-])c1ccc(N2CCN(Cc3ccccc3)CC2)c2c1no[n+]2[O-] | 114 | nt | nt | nt | nt
COc1ccc(NC(=O)CN2CCN(C(=O)N3CCOCC3)CC2)cc1 | i | i | i | nt | nt
O=S(=O)(c1ccc(-c2csc(Nc3ccc(F)cc3)n2)cc1)N1CCCC1 | i | + | i | i | i
COCCNC(=O)CSc1nc2cc(OC)c(OC)cc2c(=O)n1CCC1=CCCCC1 | i | i | i | i | i
O=C1CSC(=S)N1/N=C/c1cc(Br)c(O)c(Br)c1 | 70 | i | i | nt | nt
O=C(COc1ccccc1)Nc1nc2c(s1)CCCC2 | i | i | i | nt | nt
CC[n+]1c(/C=C/C=C/N(C(C)=O)c2ccccc2)sc2ccccc21 | 162.3 | i | i | i | i
O=C(C1=C(O)C(=O)N(CCCN2CCOCC2)C1c1ccccn1)c1cc2ccccc2o1 (stereo unspecified) | i | i | i | i | i
CCOC(=O)C1(Cc2cccc(OC)c2)CCN(Cc2cccnc2)CC1 | i | i | 56 | nt | nt
COc1ccc(CCNC(=O)CCn2c(=O)c3cccn3c3ccc(F)cc32)c(OC)c1OC | i | i | i | nt | nt
CC(Sc1ccc(S(=O)(=O)N2CCCCC2)cn1)C(N)=O (stereo unspecified) | i | nt | nt | nt | nt
COc1ccc(-c2cc(C(=O)OCC(=O)Nc3cc(C)on3)c3ccccc3n2)cc1OC | i | i | 89.7 | i | i
CC(C)CCN1CCN(Cc2ccc(Oc3ncccn3)cc2)CC1CCO (stereo unspecified) | i | i | ? | i | i
COc1ccc(C2CC3(O)CC(C#N)(C(=O)N3)C2(C#N)C#N)cc1 (stereo unspecified) | i | nt | i | i | i
CCCc1cc(=O)oc2cc(OCc3cc(OC)c(OC)c(OC)c3)c(Cl)cc12 | 106 | i | i | i | i
O=C(NCCc1ccccc1)C1CCN(C(=O)Nc2ccccc2)CC1 | i | i | i | nt | nt
CN1C(N)=NC(=O)/C1=C/c1ccccc1F | i | i | 31 | i | i
Cc1sc2ncnc(NCc3cccs3)c2c1C | i | i | i | i | i
COc1ccc(OC)c(CNc2ccc3c(c2)CCC3)c1 | i | i | i | nt | nt
Cc1cc(C)cc(N=Cc2c(O)c3ccccc3oc2=O)c1 | i | i | i | 87 | i
Oc1ccc(/C=N/Nc2cc(N3CCCC3)nc(N3CCCC3)n2)cc1 | nt | i | 86 | i | i
CCc1ccc(-c2cnc3nc[nH]c(=O)c3n2)cc1 | i | i | 15 | nt | nt
SMILES | Vif inh | Rce1 inh | RanGTP-Imp inh | Runt-SMMHC FRET | Runt-CBFb FRET
COc1ccc(-c2c(N)n[nH]c2C)cc1OC | i | i | i | i | i
COc1ccc(C(=O)Nc2ccc(N3CCN(C)CC3)cc2)cc1[N+](=O)[O-] | i | i | ? | i | i
COc1ccc(C2CC(c3ccc4ccccc4c3)=NN2C(=O)CNC2CCCCC2)cc1 (stereo unspecified) | i | + | i | i | i
Cc1ccc(S(=O)(=O)c2cc3ccc(O)cc3oc2=O)cc1C | i | i | 132 | nt | nt
O=C(O)c1ccc(N/N=C/C2=Cc3ccccc3OC2)cc1 | i | i | 21 | i | i
O=C(CN1CCCCC1)NCC(=O)Nc1ccc(F)c(F)c1F | i | nt | nt | nt | nt
CCSc1nnc(NC(=O)CSc2nccn2-c2cccc(C)c2C)s1 | nt | i | i | i | i
CCc1ccccc1NC(=O)/C(C#N)=C\c1ccc(Sc2ccccc2)o1 | i | nt | 16 | i | i
COc1cccc(N2CCN(C(=O)c3ccc(Cl)c(NC4=NC5CS(=O)(=O)CC5S4)c3)CC2)c1 (stereo unspecified) | i | i | i | nt | nt
O=C(c1ccc2c(c1)OCO2)N1CCN(CCN2C(=O)c3cccc4cccc(c34)C2=O)CC1 | i | nt | nt | nt | nt
OC[C@@H]1CN(Cc2ccc(-c3ccccc3)cc2)C[C@H](n2cnc3c(NCc4ccc(F)cc4)ncnc32)O1 | i | nt | nt | nt | nt
CCOc1ccc(C2C=C(c3ccc(F)cc3)Nc3ncnn32)cc1 (stereo unspecified) | i | i | i | 63 | i

Bioassay records (PubChem)
